Source: ChEMBL document CHEMBL4428026, “Discovery of New Monocarbonyl Ligustrazine-Curcumin Hybrids for Intervention of Drug-Sensitive and Drug-Resistant Lung Cancer” (J Med Chem, 2016)
pIC50: −log10 of the molar value. Active and inactive are the calls of the source. The calls are words filed in the database; no cut-off is given here.

Experiments:
[1] = tested on: A549; experiment: Antiproliferative activity against human A549 cells after 72 hrs by MTT assay; type: functional, cell-based; conditions: A549, 72 h
Summary of the method: (§1)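 Cells (A549, A549/DDP, SPC-A-1, LTEP-G-2, non-tumor bronchial epithelial HBE) were exposed in triplicate to vehicle or compound for 72 h. MTT (5 mg/mL in PBS) was then added for 4 h, formazan was dissolved in DMSO, and absorbance was read at 570 nm. IC50 values were derived from viability.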

[2] = tested on: A549; experiment: Induction of ROS generation in human A549 cells 2.1 to 4.2 uM after 60 mins by DHE staining-based fluorescence assay in presence of NAC; type: functional, cell-based
[3] = Antiproliferative activity against human SPC-A1 cells after 72 hrs by MTT assay; type: functional, cell-based; conditions: SPCA1, 72 h; summary of the method: as §1
[4] = Cytotoxicity against NHBE cells after 72 hrs by MTT assay; type: cell-based; conditions: Homo sapiens; summary of the method: as §1
[5] = molecular target: Thioredoxin reductase (Homo sapiens, UniProt Q16881+Q9NNW7+Q86VQ6); experiment: Inhibition of thioredoxin reductase (unknown origin) after 2 hrs by DTNB dye based microplate spectrophotometry; type: protein assay
Summary of the method: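 NADPH-reduced TrxR (0.16 µM) was preincubated in triplicate with vehicle DMSO (0.1%, v/v) or varying compound concentrations for 2 h. It was then reacted with 2 mM DTNB and 200 µM NADPH for 3 min, and absorbance was read at 412 nm. IC50 was derived.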

[6] = tested on: A549; experiment: Induction of ROS generation in human A549 cells 2.1 to 4.2 uM after 60 mins by DHE staining-based fluorescence assay in presence of GSH; type: functional, cell-based
[7] = tested on: A549; experiment: Induction of apoptosis in human A549 cells at 2.1 to 4.2 uM after 24 hrs by annexin V-FITC/propidium iodide staining-based flow cytometry; type: functional, cell-based
Summary of the method: (§2)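 Cells were seeded at 1 × 10^5/well and treated 24 h with DMSO (1%) or compound. They were then washed in PBS, stained with FITC-Annexin V and propidium iodide, and apoptotic fractions were quantified by flow cytometry.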

[8] = tested on: A549/CDDP; experiment: Induction of apoptosis in human A549/CDDP cells at 0.6 to 1.2 uM after 24 hrs by annexin V-FITC/propidium iodide staining-based flow cytometry; type: functional, cell-based; summary of the method: as §2
[9] = tested on: A549; experiment: Induction of apoptosis in human A549 cells assessed as decrease in Bcl2 expression at 2.1 to 4.2 uM after 24 hrs by Western blot method; type: functional, cell-based
Summary of the method: (§3)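 Cells were plated at 1 × 10^6/well overnight, then treated 24 h with vehicle DMSO (0.1%, v/v) or compound (A549, 2.1 or 4.2 µM; A549/DDP, 0.6 or 1.2 µM). Lysis was at 4 °C. Lysates were run on SDS-PAGE (7.5% gel, 20 µg/lane) and immunoblotted with ECL detection; phospho-Akt Ser473 and phospho-ERK Thr202/Tyr204 were probed. Bands were normalized to GAPDH (TrxR, Trx) or β-actin. Three independent experiments were run.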

[10] = tested on: A549; experiment: Induction of apoptosis in human A549 cells assessed as increase in Bax expression at 2.1 to 4.2 uM after 24 hrs by Western blot method; type: functional, cell-based; summary of the method: as §3
[11] = tested on: A549/CDDP; experiment: Induction of apoptosis in human A549/CDDP cells assessed as increase in Bax expression at 0.6 to 1.2 uM after 24 hrs by Western blot method; type: functional, cell-based; summary of the method: as §3
[12] = tested on: A549; experiment: Induction of apoptosis in human A549 cells assessed as increase in cleaved caspase 3 level at 2.1 to 4.2 uM after 24 hrs by Western blot method; type: functional, cell-based; summary of the method: as §3
[13] = tested on: A549/CDDP; experiment: Induction of apoptosis in human A549/CDDP cells assessed as increase in cleaved caspase 3 level at 0.6 to 1.2 uM after 24 hrs by Western blot method; type: functional, cell-based; summary of the method: as §3
[14] = tested on: A549; experiment: Induction of apoptosis in human A549 cells assessed as increase in cleaved PARP level at 2.1 to 4.2 uM after 24 hrs by Western blot method; type: functional, cell-based; summary of the method: as §3
[15] = tested on: A549/CDDP; experiment: Effect on NFkappaB expression in human A549/CDDP cells at 0.6 to 1.2 uM after 24 hrs by Western blot method; type: functional, cell-based; summary of the method: as §3
[16] = tested on: A549; experiment: Effect on ERK expression in human A549 cells at 2.1 to 4.2 uM after 24 hrs by Western blot method; type: functional, cell-based; summary of the method: as §3
[17] = tested on: A549; experiment: Inhibition of NFkappaB phosphorylation in human A549 cells at 2.1 to 4.2 uM after 24 hrs by Western blot method; type: cell-based; summary of the method: as §3
[18] = tested on: A549; experiment: Inhibition of ERK phosphorylation in human A549 cells at 2.1 to 4.2 uM after 24 hrs by Western blot method; type: cell-based; summary of the method: as §3
[19] = tested on: A549/CDDP; experiment: Decrease in P-gp expression in human A549/CDDP cells at 0.6 to 1.2 uM after 24 hrs by Western blot method; type: functional, cell-based
Summary of the method: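 A549/DDP cells were treated for 24 h with vehicle DMSO (0.1%, v/v) or 0.6 or 1.2 µM compound. Lysates were run on SDS-PAGE (7.5% gel, 20 µg/lane), blotted to PVDF and probed with anti-P-gp, with detection by ECL. P-gp was normalized to β-actin. Three independent experiments were run.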

[20] = Acute toxicity in ICR mouse assessed as mortality at 200 to 450 mg/kg, ip measured on day 4 to 14 post treatment; type: organism-based; conditions: in vivo
Summary of the method: (§4)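 Male and female ICR mice (7 weeks), randomized, 10 per group, given one intraperitoneal dose at 200, 250, 300, 350, 400 or 450 mg/kg. Animals were watched for abnormal behaviour and deaths up to two weeks. Deaths were tallied at 1 h, 4 h, day 3 and days 4-14, with survival on day 14. LD50 was calculated with 95% confidence limits.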

[21] = Acute toxicity in ICR mouse assessed as mortality at 450 mg/kg, ip; type: organism-based; conditions: in vivo; summary of the method: as §4
[22] = Acute toxicity in ICR mouse assessed as survival at 400 mg/kg, ip measured on day 14; type: organism-based; conditions: in vivo; summary of the method: as §4
[23] = Acute toxicity in ICR mouse assessed as survival at 350 mg/kg, ip measured on day 14; type: organism-based; conditions: in vivo; summary of the method: as §4
[24] = Acute toxicity in ICR mouse assessed as survival at 200 mg/kg, ip measured on day 14; type: organism-based; conditions: in vivo; summary of the method: as §4
[25] = Acute toxicity in ip dosed ICR mouse assessed as mortality measured up to 2 weeks; type: organism-based; conditions: in vivo; summary of the method: as §4
[26] = tested on: A549/CDDP; experiment: Anticancer activity against human A549/CDDP cells xenografted in BALB/c nude mouse assessed as tumor growth inhibition at 20 mg/kg, ip administered daily for 15 consecutive days measured every 3 days; type: functional; conditions: read-out: TGI
Summary of the method: (§5)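 Both sexes of athymic BALB/c nude mice (4-5 weeks) were inoculated subcutaneously with A549/DDP cells (1 × 10^7/mouse). Once tumors reached 180-200 mm3, mice were randomized (n = 8). They received ip dosing daily for 15 consecutive days, with vehicle PBS/DMSO/cremophor-EL (8:1:1). Tumors were measured by caliper and volume was taken as width2 × length/2. Growth inhibition was taken from tumor weight (w/w).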

[27] = tested on: A549/CDDP; experiment: Anticancer activity against human A549/CDDP cells xenografted in BALB/c nude mouse assessed as tumor growth inhibition at 40 mg/kg, ip administered daily for 15 consecutive days measured every 3 days; type: functional; conditions: 15 days, read-out: TGI; summary of the method: as §5

Compound: COc1cc(/C=C/C(=O)/C=C/c2nc(C)c(C)nc2C)ccc1O
- pIC50 [1]: 5.66
- Activity [2]: inactive
- pIC50 [3]: 5.51
- pIC50 [4]: 4.67
- IC50 [5]: 2.95 µM
- Activity [6]: inactive
- Activity [7]: Active
- Activity [8]: Active
- Activity [9]: Active
- Activity [10]: Active
- Activity [11]: Active
- Activity [12]: Active
- Activity [13]: Active
- Activity [14]: Active
- Activity [15]: inactive
- Activity [16]: inactive
- inhibition [17]: Active
- inhibition [18]: Active
- Activity [19]: Active
- Activity [20]: Non-Toxic
- Activity [21]: Toxic
- survival at 14 day [22]: 10%
- survival at 14 day [23]: 30%
- survival at 14 day [24]: 90%
- LD50 at 336 h [25]: 285 mg/kg
- inhibition in vivo at 20 mg/kg [26]: 36%
- inhibition in vivo at 40 mg/kg [27]: 67%
